This sample holds only a part of the variants without activity. Bounds are passed on as bounds.

Sequences and labels used below:
B1: tRNA (parent)
chain: GUUCCGUUGGCGUAAUGGUAACGCGUCUCCCUCCUAAGGAGAAGACUGCGGGUUCGAGUCCCGUACGGAACG

Variants of B1 are the subject of this data set. Description: yeast fitness relative to wild type (ratio to wild type); higher = fitter; tRNA-Arg(CCU), competitive growth, 37 C, YPD. A digest of the protocol: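 Variants of the tRNA-Arg(CCU) gene were chemically synthesised with a 3% per-site mutation rate across 69 sites and placed at the native genomic locus in Saccharomyces cerevisiae. Six parallel replicates of the pooled strains were competed in YPD at 37°C for 24 hours, and gene amplicons from the start and end populations were read by 100-nucleotide paired-end sequencing. Darwinian fitness relative to wild type was derived from changes in genotype frequencies. Genotypes required ≥ 100 starting reads, and estimates < 0.5 were set to 0.5.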
As to C4A U7A U59A, the yeast fitness was at most 0.5.

As to C4A U53C U64A, the yeast fitness was at most 0.5.

As to C4A U16C G17A C62A, the yeast fitness is at most 0.5.

For the variant C4A U53A G67U, the yeast fitness is at most 0.5.

Consider C4A U16A U32C C62U A70U, for which the yeast fitness was at most 0.5.

As to C4G A14C G48A C49U, the yeast fitness was at most 0.5.

On to C4G A20U C31G A65U, for which the yeast fitness is at most 0.5.

For C4A G18A A20C U26G C27U C49U, the yeast fitness is at most 0.5.

As to C4A G10A U28A C55G, the yeast fitness is at most 0.5.

Take C4G A15U A21G G56A: the yeast fitness was 0.626.

Turning to C4A U26A C34G G38A G68C, the yeast fitness is at most 0.5.

As for C4A U13A A14C A43U, the yeast fitness turned out to be 0.601.

C4A G10C C11U C27U A45U C60G: the yeast fitness was at most 0.5.

Turning to C4G A21G A36U U59A, the yeast fitness stood at 0.502.

As to C4A U54C U59A, the yeast fitness came to 0.542.

Take C4A G67A: the yeast fitness worked out at 0.781.

Consider C4A U13G A45U U47A, for which the yeast fitness was found to be 0.616.

As to C4G A15U G18C G23C C24G G56C A70G, the yeast fitness was 0.586.

With C4A G17A G41A C61U G63U G68A, the yeast fitness is at most 0.5.

Take C4A U13C C30U A40G C55A G63C A65C: the yeast fitness is at most 0.5.

As to C4G A21G C22U U28A U35C, the yeast fitness was at most 0.5.

For C4A U13G A40G A45U U47A, the yeast fitness is at most 0.5.

Take C4A U47A G48C: the yeast fitness worked out at 0.559.

On to C4A G48A, for which the yeast fitness came out at 0.964.

Regarding C4A G17C G50A G51A, the yeast fitness is at most 0.5.

For the variant C4G A20U A57U C66U, the yeast fitness is at most 0.5.

For the variant C4G A15C C46A G67A, the yeast fitness was at most 0.5.

With C4A U7A U8G A45C, the yeast fitness is at most 0.5.

C4A G63A A65U: the yeast fitness is at most 0.5.

For the variant C4A U7A, the yeast fitness came to 0.679.

On to C4G A20U G50A G58C C66U, for which the yeast fitness is at most 0.5.

For C4A U8C A15C C31U G48C A65C, the yeast fitness stood at 0.608.

On to C4A G17A G41A G67A, for which the yeast fitness was at most 0.5.

On to C4A G39A, for which the yeast fitness is 0.914.

Consider C4A U16G, for which the yeast fitness came to 0.651.

Consider C4A U53C G68C, for which the yeast fitness was found to be 0.553.

Turning to C4A U16C G17A, the yeast fitness turned out to be 0.567.

Turning to C4G A20U C60G C62G, the yeast fitness came out at 0.584.

In the case of C4A G48A A65C, the yeast fitness came out at 0.618.

On to C4A G23A G25C G51A, for which the yeast fitness came to 0.607.

For C4A G18C C24U C29U C34A, the yeast fitness was 0.592.

With C4G A20U G67A, the yeast fitness is at most 0.5.

With C4A U13C U32G, the yeast fitness came to 0.571.

C4A G17A C30A: the yeast fitness is at most 0.5.

Take C4A U16A C29G C55U C66U: the yeast fitness is at most 0.5.

As to C4A U7C G41A C49A, the yeast fitness was 0.504.

As to C4A G9A C24U C30U A36G A57G G58A G63A C66U, the yeast fitness was at most 0.5.

Consider C4G A36C, for which the yeast fitness turned out to be 0.745.

Turning to C4G A14C C30U A40U C49U, the yeast fitness is 0.504.

For the variant C4G A20U C61G, the yeast fitness was at most 0.5.

Turning to C4G A20G C27A C46U A65U, the yeast fitness was at most 0.5.

With C4A U16C G17A A69U, the yeast fitness was at most 0.5.

Regarding C4A U16C G17A A40C A43U U47A C60A, the yeast fitness was at most 0.5.

As for C4A G9A, the yeast fitness amounted to 0.907.

For the variant C4G A14C G50C C62G, the yeast fitness is at most 0.5.

As for C4G A15U G56C U59A, the yeast fitness is at most 0.5.

As for C4A G12A C34G C66U, the yeast fitness is at most 0.5.

As to C4A U8G A14U A70U, the yeast fitness was at most 0.5.

As to C4A G67U A69G, the yeast fitness was 0.751.

In the case of C4A U16C G17A C31U U54A, the yeast fitness was at most 0.5.

In the case of C4A G17A C22A C31A C33A C49A, the yeast fitness turned out to be 0.525.

As to C4G A14U C34U, the yeast fitness was determined as 0.591.

For the variant C4A G6A U53A A65U, the yeast fitness was at most 0.5.

Turning to C4A G25A C29A A37G G50C U59A, the yeast fitness was at most 0.5.

Consider C4G A14G G44C U47A, for which the yeast fitness was at most 0.5.

As for C4A U16C C27G A42G U53A, the yeast fitness is at most 0.5.

For C4A U7A C11U C31U U59A, the yeast fitness was at most 0.5.

C4A U13C G23C C34G A40G A45G U53C U64A: the yeast fitness is at most 0.5.

With C4A G23A, the yeast fitness turned out to be 0.89.

Consider C4A G23C, for which the yeast fitness is 0.77.

In the case of C4A U16G C24U G48A, the yeast fitness worked out at 0.643.

As for C4G A15G G23A C34G G67U, the yeast fitness was at most 0.5.

Consider C4A G9C C31A G41A, for which the yeast fitness stood at 0.773.

As to C4G A14C A20C A40G G44C U53C C55A A65U, the yeast fitness is at most 0.5.

Take C4A G44C A57C: the yeast fitness was at most 0.5.

C4A G17A A21G C24G G67A A70G: the yeast fitness was at most 0.5.

C4A G9A G18C C22A G50C A65C: the yeast fitness is at most 0.5.

Turning to C4A G9A C24U C30U A36G A57G G58A G63A, the yeast fitness was at most 0.5.

C4G A20U G25A: the yeast fitness is at most 0.5.

As to C4G A15C U19A, the yeast fitness was at most 0.5.

Regarding C4A G23C C31U C34G A43G A45C A57U, the yeast fitness is at most 0.5.

Turning to C4G A14C C31U U35A U47G, the yeast fitness is at most 0.5.

For C4A U26G C66U, the yeast fitness is at most 0.5.

These data come from the RNAGym collection of RNA variant scans (doi:10.1126/science.aae0568).
